Assay results collected from several papers.
Lines come from different studies, so protocols differ.

| SMILES | tested on | test | system | setting | measurement | value |
| --- | --- | --- | --- | --- | --- | --- |
| N=C(CC(O)c1cc2c(F)cc(F)cc2c2cc(C(F)(F)F)ccc12)NCc1ccc(F)cc1 (stereo not drawn) | Plasmodium falciparum | parasite growth, ELISA | 3D7 | 72 h, blood stage | IC50 | 1.11 µM |
| CCN(CC)CCOc1ccc2c(c1)C(=O)c1cc(OCCN(CC)CC)ccc1-2 | Plasmodium falciparum | parasite growth | DD2 | drug-resistant strain, blood stage | IC50 | 0.556 µM |
| CC(C)C[C@H](NC(=O)[C@H](CC(C)C)NC(=O)[C@H](CCCCN)NC(=O)[C@H](CCCCN)NC(=O)[C@H](CC(C)C)NC(=O)[C@H](CC(C)C)NC(=O)[C@H](CCCCN)NC(=O)[C@H](CCCCN)NC(=O)[C@H](CC(C)C)NC(=O)[C@H](CC(C)C)NC(=O)[C@H](CCCCN)NC(=O)[C@H](CCCCN)NC(=O)[C@H](CCC(=O)O)NC(=O)[C@@H](N)CC(C)C)C(N)=O | HCCC9810 | cell growth or viability, CCK-8 | – | – | IC50 | 6.96 µM |
| COc1ccc2cc1Oc1ccc(cc1)C[C@H]1c3c(cc4c(c3Oc3cc5c(cc3OC)CCN(C)[C@@H]5C2)OCO4)CCN1C | Plasmodium falciparum | parasite growth | DD2 | drug-resistant strain, blood stage | IC50 | 0.136 µM |
| N=C(CC(O)c1cc2c(F)cc(F)cc2c2cc(C(F)(F)F)ccc12)Nc1cccc(F)c1 (stereo not drawn) | Plasmodium falciparum | parasite growth, ELISA | 3D7 | 72 h, blood stage | IC50 | 0.0021 µM |
| Cc1ccc(N(CC2=NCCN2)c2cccc(O)c2)cc1 | Plasmodium falciparum | parasite growth | K1 | drug-resistant strain, blood stage | IC50 | 189 µM |
| CC(C)C[C@H](NC(=O)[C@H](CC(C)C)NC(=O)[C@H](CCCCN)NC(=O)[C@H](CCCCN)NC(=O)[C@H](CC(C)C)NC(=O)[C@H](CC(C)C)NC(=O)[C@H](CCCCN)NC(=O)[C@H](CCCCN)NC(=O)[C@H](CC(C)C)NC(=O)[C@H](CCC(=O)O)NC(=O)[C@H](CCCCN)NC(=O)[C@H](CCCCN)NC(=O)[C@H](CC(C)C)NC(=O)[C@@H](N)CC(C)C)C(N)=O | HCCC9810 | cell growth or viability, CCK-8 | – | – | IC50 | 9.4 µM |
| CCN1CCN(Cc2ccc(Nc3nc4ccc(Oc5ccnc(NC(=O)C6CCN(C)CC6)c5)cc4n3C)cc2C(F)(F)F)CC1 | Plasmodium falciparum | parasite growth, SYBR Green | DD2 | blood stage | EC50 | 0.116 µM |
| N=C(CC(O)c1cc2c(F)cc(F)cc2c2cc(C(F)(F)F)ccc12)NC1CC(F)(F)C1 (stereo not drawn) | Plasmodium falciparum | parasite growth, ELISA | 3D7 | 72 h, blood stage | IC50 | 0.0802 µM |
| CC(C)C[C@H](NC(=O)[C@H](CC(C)C)NC(=O)[C@H](CCCCN)NC(=O)[C@H](CCCCN)NC(=O)[C@H](CCC(=O)O)NC(=O)[C@H](CC(C)C)NC(=O)[C@H](CCCCN)NC(=O)[C@H](CCCCN)NC(=O)[C@H](CC(C)C)NC(=O)[C@H](CC(C)C)NC(=O)[C@H](CCCCN)NC(=O)[C@H](CCCCN)NC(=O)[C@H](CC(C)C)NC(=O)[C@@H](N)CC(C)C)C(N)=O | HCCC9810 | cell growth or viability, CCK-8 | – | – | IC50 | 8.32 µM |
| Cc1cccc(F)c1NC(=N)CC(O)c1cc2c(F)cc(F)cc2c2cc(C(F)(F)F)ccc12 (stereo not drawn) | Plasmodium falciparum | parasite growth, ELISA | 3D7 | 72 h, blood stage | IC50 | 0.0132 µM |
| C[C@@H]1CC[C@H]2[C@@H](C)C(=O)O[C@@H]3O[C@@]4(C)CC[C@@H]1[C@]32OO4 | Plasmodium falciparum | parasite growth | DD2 | drug-resistant strain, blood stage | IC50 | 0.0089 µM |
| N=C(CC(O)c1cc2c(F)cc(F)cc2c2cc(C(F)(F)F)ccc12)Nc1nnc(-c2ccc(F)cc2)o1 (stereo not drawn) | Plasmodium falciparum | parasite growth, ELISA | 3D7 | 72 h, blood stage | IC50 | > 37 µM |
| CC(C)C[C@H](NC(=O)[C@H](CC(C)C)NC(=O)[C@H](CCCCN)NC(=O)[C@H](CCCCN)NC(=O)[C@H](CC(C)C)NC(=O)[C@H](CC(C)C)NC(=O)[C@H](CCCCN)NC(=O)[C@H](CCCCN)NC(=O)[C@H](CCC(=O)O)NC(=O)[C@H](CC(C)C)NC(=O)[C@H](CCCCN)NC(=O)[C@H](CCCCN)NC(=O)[C@H](CC(C)C)NC(=O)[C@@H](N)CC(C)C)C(N)=O | HCCC9810 | cell growth or viability, CCK-8 | – | – | IC50 | 325 µM |
| N.N.[Cl][Pt][Cl] | RS4-11 | cell growth or viability, ATP luminescence | – | 10 µM, 72 h | inhibition | 100% |
